Experimental data reported in ChEMBL document CHEMBL1132241, “Novel multidrug resistance reversal agents” (J Med Chem, 1999).

Assays:
Mus musculus [1] = experiment: Percent increase in mean life span relative to treatment with an equivalent dose of vincristine alone at 25 mg/kg in mice with vincristine-resistantmurine leukemia P388/VCR cells; format: functional
Outline: (§1)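 CDF1 mice were implanted ip with 1 × 10^6 P388/VCR cells. Agent and 0.2 mg/kg vincristine were given simultaneously ip once daily, days 1–7. Mean survival over up to 30 days was compared with vincristine alone at an equivalent dose, giving % increase in life span. Student t-test was applied to mean survival time.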

Mus musculus [2] = experiment: Percent tumor growth inhibition against human epidermoid carcinoma KB/8.5 implanted subcutaneously in mice at 50 mg/kg of compound along with 8 mg/kg (DOX ) was determined; format: functional
Outline: (§2)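 Athymic nude mice bearing sc KB/8.5 tumors (8×10^6 cells, colchicine withdrawn for two passages), grouped at 100–300 mg tumor mass, 5–10 mice/group. Doxorubicin 8 mg/kg given once iv; reversal agent or placebo given sc 2 h before and 2 h after. Tumor mass on day 14 used for relative tumor growth versus doxorubicin alone; Student t-test on log RTG.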

Mus musculus [3] = experiment: Relative tumor growth inhibition against human epidermoid carcinoma KB/8.5 implanted subcutaneously only in mice at 8 mg/kg (DOX); format: functional; conditions: route subcutaneous
Outline: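 KB/8.5 cells grown in RPMI 1640 with 5% fetal calf serum plus colchicine (10 ng/mL), which was removed for two passages. 8 × 10^6 cells were then implanted sc in athymic nude mice. At 100-300 mg tumor mass, mice were grouped 5-10/group. Doxorubicin was given as a single iv dose (8 mg/kg). Tumor mass was measured on day 14, and relative growth was compared with saline control.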

[4] = Partition coefficient (logP); format: physicochemical; conditions: octanol/water
S1B1-20 = experiment: In vitro concentration required to inhibit tumor activity on subclone of human colon carcinoma cells (S1-B1-20) resistant to bisantrene; format: functional, cell-based; conditions: Homo sapiens, S1B1-20
Outline: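 S1-B1-20 cells (S1 clone of LS 174 T, selected in bisantrene over 12–16 weeks) plated at 20 000 cells/well with or without 20 μM bisantrene, plus test agent 0.1–80 μM from DMSO stock (final DMSO ≤0.1%). 3 days, 37 °C, 7% CO2. Survival by sulforhodamine B at 540 nm. IC50 from best-fit curve of difference score (survival alone minus survival with bisantrene) at 50; 2–4 sets of measurements.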

[5] = In vitro concentration at which 50% of human colon carcinoma cells (S1-B1-20) resistant to bisantrene have survived; format: ADME, cell-based, S1B1-20; conditions: S1-B1-20 human colon carcinoma cells resistant to bisantrene, read-out: LD50 (the source's name)
Outline: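 S1-B1-20 cells (LS 174 T-derived S1 clone selected in bisantrene over 12–16 weeks), trypsinized, 20 000 cells/well. Test agent alone in DMSO (≤0.1% final), 0.1–80 µM, 3 days at 37 °C, 7% CO2. Survival by sulforhodamine B read at 540 nm versus untreated cells. Two to four measurement sets were made, and the value is the concentration giving 50% survival from a best-fit curve.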

Mus musculus [6] = experiment: Percent increase in mean life span in mice infected with leukemia P388/VCR, at 25 mg/Kg dose; format: functional
Outline: (§3)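 CDF1 mice (groups of 10–15) were implanted ip with 1 × 10^6 P388/VCR cells. Agent plus 0.2 mg/kg vincristine were given together ip once daily on days 1–7, starting 1 day post-implant, in cremophor/ethanol or propylene glycol/ethanol vehicle. Survival was recorded to 30 days. Result is the % increase in mean life span versus placebo control.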

Mus musculus [7] = experiment: Percent increase in mean life span when 0.2 mg/kg vincristine was administered ip once daily on days 1-7, in mice infected with leukemia P388/VCR; format: functional; set-up: concentration or dose not given beside the values; conditions: route intraperitoneal
Outline: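 CDF1 mice bearing ip P388/VCR (1 × 10^6 cells) received 0.2 mg/kg vincristine ip once daily on days 1–7. Mean survival to 30 days was expressed as % increase in life span relative to placebo control.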

Mus musculus [8] = experiment: Percent tumor growth inhibition against human epidermoid carcinoma KB/8.5 implanted subcutaneously in mice at 100 mg/kg of compound along with 8 mg/kg (DOX ) was determined; format: functional; outline: as §2
Mus musculus [9] = experiment: Percent increase in mean life span in mice infected with leukemia P388/VCR, at 100 mg/Kg dose; format: functional
Outline: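 CDF1 mice were implanted ip with 1 × 10^6 P388/VCR cells (line passaged in DBA/2 ascites). Agent at 100 mg/kg in Cremophor/ethanol/saline was given ip once daily on days 1–7 without vincristine. Survival was followed to 30 days. Result is the % increase in mean life span versus placebo.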

Mus musculus [10] = experiment: Percent increase in mean life span relative to treatment with an equivalent dose of vincristine alone at 12.5 mg/kg in mice with vincristine-resistantmurine leukemia P388/VCR cells; format: functional; outline: as §1
Mus musculus [11] = experiment: Percent increase in mean life span in mice infected with leukemia P388/VCR, at 12.5 mg/Kg dose; format: functional; outline: as §3
Mus musculus [12] = experiment: Percent increase in mean life span relative to treatment with an equivalent dose of vincristine alone at 50 mg/kg in mice with vincristine-resistantmurine leukemia P388/VCR cells; format: functional; outline: as §1
Mus musculus [13] = experiment: Percent increase in mean life span in mice infected with leukemia P388/VCR, at 50 mg/Kg dose; format: functional; outline: as §3
Mus musculus [14] = experiment: Percent increase in mean life span in mice infected with leukemia P388/VCR, at 6.3 mg/Kg dose; format: functional; outline: as §3
Mus musculus [15] = experiment: Percent increase in mean life span relative to treatment with an equivalent dose of vincristine alone at 6.3 mg/kg in mice with vincristine-resistantmurine leukemia P388/VCR cells; format: functional; outline: as §1
Mus musculus [16] = experiment: Percent tumor growth inhibition obtained for the combination of DOX(8 mg/kg) together with MDR reversal agent versus DOX (8 mg/kg) alone on day 14 at 100 mg/kg dose(in vivo); format: functional; conditions: 336 h, read-out: TGI; outline: as §2

## COc1ccc(C(C#N)(CCCCCCCCCCCN2CCc3cc(OC)c(OC)cc3C2)Sc2ccc(C)cc2)cc1OC (stereo not given)
Mus musculus [1]
  ILS at 25 mg/kg: 14%
Mus musculus [2]
  TGI: 61%
Mus musculus [3]
  Relative tumor growth: 39
[4]
  logP: 9.35
S1B1-20
  IC50: 1.74 µM
[5]
  CC50: 10.8 µM
Mus musculus [6]
  ILS at 25 mg/kg: 42%
Mus musculus [7]
  ILS: 24%

## COc1cc2c(cc1OC)CN(CCCCCCC(Sc1ccccc1)c1ccccc1)CC2 (stereo not given)
Mus musculus [1]
  ILS at 25 mg/kg: 46%
Mus musculus [3]
  Relative tumor growth: 59
[4]; read-out: logP
  logP: 7.99
S1B1-20
  IC50: 3.82 µM
Mus musculus [8]
  TGI: 65%
[5]
  CC50: 24.6 µM
Mus musculus [6]
  ILS at 25 mg/kg: 68%
Mus musculus [7]
  ILS: 15%

## COc1ccc(C(C#N)(CCCCCN2CCc3cc(OC)c(OC)cc3C2)Sc2ccc(C)cc2)cc1OC (stereo not given)
Mus musculus [9]
  ILS at 100 mg/kg: -4%
Mus musculus [10]
  ILS at 12.5 mg/kg: 33%
Mus musculus [2]
  TGI: 59%
Mus musculus [3]
  Relative tumor growth: 69
[4]; read-out: logP
  logP: 6.18
S1B1-20
  IC50: 0.37 µM
Mus musculus [11]
  ILS at 12.5 mg/kg: 83%
[5]
  CC50: 13.6 µM
Mus musculus [7]
  ILS: 37%

## COc1ccc(C(C#N)(CCCCCN2CCc3cc4c(cc3C2)OCO4)Sc2ccc(C)cc2)cc1OC (stereo not given)
Mus musculus [1]
  ILS at 25 mg/kg: 16%
[4]; read-out: logP
  logP: 6.08
S1B1-20
  IC50: 3.09 µM
[5]
  CC50: 30 µM
Mus musculus [6]
  ILS at 25 mg/kg: 38%
Mus musculus [7]
  ILS: 24%

## COc1ccc(C(C#N)(CCN2CCc3cc(OC)c(OC)cc3C2)Sc2ccc(C)cc2)cc1OC (stereo not given)
Mus musculus [10]
  ILS at 12.5 mg/kg: 13%
[4]; read-out: logP
  logP: 4.59
S1B1-20
  IC50: 2.3 µM
Mus musculus [11]
  ILS at 12.5 mg/kg: 89%
[5]
  CC50: 33.7 µM
Mus musculus [7]
  ILS: 67%

## COC(=O)C(CCCN1CCc2cc(OC)c(OC)cc2C1)(Sc1ccc(C)cc1)c1ccc(OC)c(OC)c1 (stereo not given)
Mus musculus [12]
  ILS at 50 mg/kg: 11%
Mus musculus [13]
  ILS at 50 mg/kg: 25%
[4]; read-out: logP
  logP: 5.54
S1B1-20
  IC50: 1.47 µM
[5]
  CC50: 32.8 µM
Mus musculus [7]
  ILS: 13%

## COc1ccc(C(CCCCCN2CCc3cc(OC)c(OC)cc3C2)Sc2ccc(C)cc2)cc1OC (stereo not given)
Mus musculus [14]
  ILS at 6.3 mg/kg: 37%
Mus musculus [3]
  Relative tumor growth: 58
[4]; read-out: logP
  logP: 7.42
S1B1-20
  IC50: 0.33 µM
Mus musculus [8]
  TGI: 68%
Mus musculus [15]
  ILS at 6.3 mg/kg: 13%
[5]
  CC50: 16.9 µM
Mus musculus [7]
  ILS: 21%

## COc1ccc(C(C#N)(CCCCCN2CCc3cc(OC)c(OCCCl)cc3C2)Sc2ccc(C)cc2)cc1OC (stereo not given)
Mus musculus [3]
  Relative tumor growth: 75
[4]; read-out: logP
  logP: 6.77
Mus musculus [16]
  inhibition in vivo at 100 mg/kg: 64%
S1B1-20
  IC50: 0.37 µM
[5]
  CC50: 16.8 µM

## COc1ccc(C(C#N)(CCCN2CCc3cc(OC)c(OC)cc3C2)Sc2ccc(C)cc2)cc1OC (stereo not given)
Mus musculus [12]
  ILS at 50 mg/kg: 15%
Mus musculus [9]
  ILS at 100 mg/kg: -3%
Mus musculus [13]
  ILS at 50 mg/kg: 73%
Mus musculus [2]
  TGI: 63%
Mus musculus [3]
  Relative tumor growth: 39
[4]; read-out: logP
  logP: 5.12
S1B1-20
  IC50: 0.46 µM
[5]
  CC50: 24 µM
Mus musculus [7]
  ILS: 51%
